pKi: −log10 of the molar value. Calls of active or inactive are those of the source. The rule behind the calls is not given here.
How the values were obtained:
[1] = test system: RT-4; assay: Displacement of [125I]IAF from sigma 2 receptor in human RT4 cells at 10 uM after 30 mins preincubation by photoaffinity labeling experiment; type: cell-based
In short: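 Fresh membranes from sonicated RT4 human bladder papilloma cells (200 μg protein per reaction) preincubated with compound in 50 mM Tris pH 7.4, 30 min, 32°C. Then 1 nM [¹²⁵I]-IAF (final 1% ethyl acetate) added for 30 min at 32°C, photoactivated 6 sec with mercury lamp, quenched in SDS/β-mercaptoethanol sample buffer; labeled receptor bands examined.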

[2] = Displacement of [3H]ditolylguanidine from sigma 2 receptor in rat liver membrane after 1.5 hrs by scintillation counting in presence of sigma 1 blocker (+)-pentazocine; type: cell membranes
In short: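 Rat liver membranes (~50 μg total protein per reaction) in 50 mM Tris-HCl pH 8.0 with 10 nM [³H]-DTG plus 100 nM cold (+)-pentazocine to mask σ1 sites. […] Filtration on PEI-pretreated GF/B, scintillation counting, one-site competition fit, Ki via Cheng-Prusoff.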

[3] = biological target: Sigma non-opioid intracellular receptor 1 (Rattus norvegicus, UniProt Q9R0C9); assay: Displacement of (+)-[3H]pentazocine from sigma 1 receptor in rat liver membrane after 1.5 hrs by scintillation counting; type: cell membranes
Chain of Sigma non-opioid intracellular receptor 1 (Q9R0C9 whole entry): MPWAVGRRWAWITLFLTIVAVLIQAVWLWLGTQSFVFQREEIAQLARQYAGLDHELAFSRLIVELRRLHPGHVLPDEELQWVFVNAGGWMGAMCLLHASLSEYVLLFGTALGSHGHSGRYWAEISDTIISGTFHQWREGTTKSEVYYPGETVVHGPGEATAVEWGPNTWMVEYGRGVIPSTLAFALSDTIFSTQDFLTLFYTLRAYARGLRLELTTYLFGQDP
In short: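 Rat liver membranes (~50 μg total protein per reaction) incubated with 10 nM [³H]-(+)-pentazocine and serial dilutions of compound (stocks in DMSO) for 1.5 h at 32°C. […] Filtered through polyethyleneimine-pretreated GF/B filters, bound radioactivity counted by liquid scintillation. One-site competition fit, Ki by Cheng-Prusoff.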

[4] = species on record: Rattus norvegicus; assay: Selectivity ratio of Ki for rat sigma 1 receptor to Ki for rat sigma 2 receptor
In short: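 Ratio of Ki values from rat liver membrane competition binding: σ1 with 10 nM [³H]-(+)-pentazocine, σ2 with 10 nM [³H]-DTG plus 100 nM (+)-pentazocine; 1.5 h at 32°C, filtration and scintillation counting, Ki by Cheng-Prusoff.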

Row | pKi [2] | pKi [3] | Ratio Ki [4] | Structure (SMILES) | Activity [1]
1 | 7.67 | 7.06 | 4.12 | O=C1c2ccccc2C(=O)N1CCCCN1CCc2ccc([N+](=O)[O-])cc2C1 | Active
2 | < 2.00 | 2.92 | – | COc1cc2c(cc1OC)CN(CCCCNC(=O)c1cccc([N+](=O)[O-])c1)CC2 | –
3 | – | – | – | O=C(CCCN1CCC(O)(c2ccc(Cl)cc2)CC1)c1ccc(F)cc1 | Active
4 | 4.89 | 5.10 | 0.61 | COc1cccc(C(=O)NCCCCN2CCc3ccc([N+](=O)[O-])cc3C2)c1OC | inactive
5 | 6.06 | 4.13 | 86.2 | COc1c(I)ccc(C(=O)NCCCCN2CCc3ccc([N+](=O)[O-])cc3C2)c1O | –
6 | 5.28 | < 2.00 | – | COc1cc2c(cc1OC)CN(CCCCNC(=O)c1ccccc1)CC2 | –
7 | 7.57 | 4.99 | 385 | COc1ccc(C(=O)NCCCCN2CCc3ccc([N+](=O)[O-])cc3C2)c(OC)c1OC | –
8 | 5.40 | 4.95 | 2.8 | COc1cccc(C(=O)NCCCCN2CCc3ccc([N+](=O)[O-])cc3C2)c1O | –
9 | 3.82 | 4.83 | 0.096 | COc1cc2c(cc1OC)CN(CCCCNC(=O)c1ccc([N+](=O)[O-])cc1)CC2 | –
10 | 5.85 | 4.17 | 48.4 | COc1cc2c(cc1OC)CN(CCCCNC(=O)c1cccc(OC)c1O)CC2 | –

Reference: ChEMBL document CHEMBL1926655, “Electron-donating para-methoxy converts a benzamide-isoquinoline derivative into a highly Sigma-2 receptor selective ligand” (Bioorg Med Chem, 2011)
